Compound activity deposited in PubChem BioAssay by several laboratories.
Compounds with a hit are over-represented: about 1.9% of the library has one in this group of screens.
Rpn11 inh: Rpn11 (PSMD14) deubiquitinase inhibitors, primary screen, biochemical, fluorescence polarization, uHTS; actives 0.59% (n = 360,000); 26S proteasome non-ATPase regulatory subunit 14 (Homo sapiens), O00487; AID 588493, 2011; human 26S proteasome, Ub4-pepOG fluorescence polarization; 20S core pre-blocked with epoxomicin; inhibition, % at 20 µM;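 active = inhibition at 20 µM, scaled to each plate's controls, above about 33%, limit read from the data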
XiGFP reactiv: activators of inactive X chromosome reactivation, primary screen, imaging, XiGFP fibroblasts, GFP high-content imaging, set 2 | actives 0.055% (n = 360,000) | activation, % at 7.58 µM | XiGFP mouse fibroblasts, % GFP-positive cells imaging, 3 d; cells co-treated with 5-aza-dC sensitizer; scaled so ellipticine positive control = 100%;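 active = mean normalized replicate activation at least 10% and every replicate at or above 10%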;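 note: 0% = median of on-plate neutral control wells and 100% = ellipticine 6 µM median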
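System: 68-5-11 XiGFP fibroblast line | Buffer or medium: DMEM containing 5-aza-dC | Compound: Single point | Times: Compounds 3 days, fix/stain 15 min at room temperature | Benchmarks: Positive control ellipticine, 6 µM final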
Rin1-Abl PPI inh: inhibitors of Rin1-Abl protein binding, primary screen, biochemical, TR-FRET. inhibition, % at 7.35 µM. actives 0.4% (n = 360,000). AID 588664, 2011; in the data active = inhibition above about 5%, passing the limit was not always enough
NadD block: inhibitors of S. aureus NadD, primary screen, biochemical, colorimetric, uHTS. Nicotinate-nucleotide adenylyltransferase NadD (Staphylococcus aureus N315). AID 602399, 2012. purified NadD enzyme, colorimetric absorbance read-out. inhibition, % at 20 µM. actives 0.78% (n = 360,000); in the data active = inhibition above about 26%
ABHD5 PLIN5 PPI: ABHD5-PLIN5 interaction inhibitors, primary screen, cell lysate, split luciferase complementation, luminescence; Perilipin-5 (Homo sapiens) + 1-acylglycerol-3-phosphate O-acyltransferase ABHD5 (Homo …; Split G. princeps luciferase complementation, 4 h; inhibition, % at 4 µM; actives 0.78% (n = 360,000); AID 602281, 2012;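 active = inhibition above the mean inhibition across every tested compound plus 3 SD, cut at about 22% in these data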;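 note: 0% = DMSO only wells and the 100% control is not disclosed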
ABHD5-PLIN5 conf: ABHD5-PLIN5 interaction inhibitors, confirmation, biochemical, luminescence; AID 651612, 2012; actives 67% (n = 2,200); inhibition, % at 4 µM; shares compounds with ABHD5 PLIN5 PPI; in the data active = inhibition above about 23%;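 note: 0% = DMSO vehicle wells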
HNF4 split-luc: HNF4 dimerization inhibitors, counter-screen for ABHD5-PLIN5 interaction inhibitor project, biochemical, split-luciferase complementation, luminescence | inhibition, % at 4 µM | actives 77% (n = 2,200) | shares compounds with ABHD5 PLIN5 PPI;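 active = mean inhibition across replicate wells exceeding the computed hit threshold, cut at about 13% in these data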;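 note: light from luciferase halves that rejoin when HNF4 fusion proteins dimerize; 0% = DMSO only wells and the 100% control is not given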
Target sequence (P41235 whole entry, looked up, the tested form may be a part): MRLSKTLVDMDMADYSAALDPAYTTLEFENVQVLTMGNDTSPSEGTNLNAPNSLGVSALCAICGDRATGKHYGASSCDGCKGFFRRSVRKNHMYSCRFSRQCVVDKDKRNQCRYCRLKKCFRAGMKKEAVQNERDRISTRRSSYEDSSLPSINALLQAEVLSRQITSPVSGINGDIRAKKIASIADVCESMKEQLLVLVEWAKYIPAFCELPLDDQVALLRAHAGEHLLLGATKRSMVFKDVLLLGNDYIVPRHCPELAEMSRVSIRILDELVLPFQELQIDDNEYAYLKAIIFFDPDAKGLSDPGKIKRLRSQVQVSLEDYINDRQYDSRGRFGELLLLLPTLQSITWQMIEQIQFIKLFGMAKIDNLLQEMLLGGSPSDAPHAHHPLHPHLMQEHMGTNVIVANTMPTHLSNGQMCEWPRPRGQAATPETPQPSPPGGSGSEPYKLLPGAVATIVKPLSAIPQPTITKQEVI
An asterisk follows results filed as active; . = no result given.

SMILES	Rpn11 inh	XiGFP reactiv	Rin1-Abl PPI inh	NadD block	ABHD5 PLIN5 PPI	ABHD5-PLIN5 conf	HNF4 split-luc
C[C@H]1CN(C)C(=O)c2cccc(N(C)C)c2O[C@@H]1CN(C)S(C)(=O)=O	.	0.0	.	.	.	.	.
C[C@H](CO)N1C[C@H](C)[C@@H](CN(C)Cc2ccc(C(=O)Nc3ccccc3N)cc2)Oc2c(NC(=O)C3CCCCC3)cccc2C1=O	4.5	0.2	5.5	4.6	72.5*	0.8	3.1
O=C(Nc1ccc(N2CCN(Cc3ccccc3)CC2)cc1)c1ccccc1[N+](=O)[O-]	-3.1	0.1	-0.8	-2.3	-1.0	.	.
CCOc1ccc(/C=C2/SC(=S)N(C(C(=O)O)c3ccccc3)C2=O)cc1OCC (stereo unspecified)	34.3	0.0	1.8	19.2	-0.7	.	.
O=C(NCc1cccnc1)/C(=C/c1ccc(-c2ccc(Cl)cc2)o1)S(=O)(=O)c1ccccc1	23.0	.	0.9	2.5	79.6*	97.4*	88.1*
CN(C)CCOCCOc1ccc(Cl)cc1C(C)(C)C	4.8	-0.2	0.2	-3.7	23.1*	9.8	1.4
O=C(Nc1cc(F)ccc1F)N1CC(=O)N2[C@H](CO)[C@H](c3ccc(-c4cccnc4)cc3)[C@H]2C1	.	0.1	.	.	.	.	.
CC(C)NC(=O)N[C@H]1CC[C@@H](CCNC(=O)C2CCCC2)O[C@H]1CO	.	0.0	.	.	.	.	.
CCC(=O)N(C)C[C@@H]1Oc2cc(C3=CCCCC3)ccc2S(=O)(=O)N([C@@H](C)CO)C[C@H]1C	.	-0.6	.	.	.	.	.
CC(=O)OC1CC2C(C)(C)C(=O)C=CC2(C)C2CCC3(C)C(c4ccoc4)OC(=O)C4OC43C12C (stereo unspecified)	-33.4	.	4.5	-1.9	23.7*	41.7*	34.0*
O=C1/C(=C/c2cccc([N+](=O)[O-])c2)CCc2ccccc21	-3.4	0.7	1.1	-3.6	37.0*	56.2*	46.1*
COc1ccc(NC(=O)C(CCS(C)(=O)=O)NC(C)=O)cc1 (stereo unspecified)	0.1	.	-4.8	-3.0	-3.0	.	.
Cc1ccc(-c2c[n+](CC(=O)Nc3nc(-c4ccc(F)cc4)cs3)c3n2CCC3)cc1	-6.4	0.0	0.3	5.7	25.0*	15.5	8.1
Cc1ccc(-n2nc(-c3ccco3)cc2C(=O)O)c(C)c1	37.2	-0.1	1.5	9.5	31.2*	23.0*	27.2*
Cc1cc(C)cc(S(=O)(=O)Cc2noc(C(=O)NCc3ccccc3)c2C(=O)NCc2ccccc2)c1	4.7	0.0	4.9	-4.7	-6.2	.	.
Cc1cccc(C)c1NC(=O)C(c1ccc(C#N)cc1)n1c(=O)c(-c2ccco2)nc2ccccc21 (stereo unspecified)	.	0.0	.	.	49.8*	62.8*	8.1
C[C@@H]1COCn2nncc2CC[C@@H](Cc2ccccc2)C(=O)N1	.	-0.1	.	.	.	.	.
COc1ccc(/C=C(\C#N)C(=O)Nc2cccc3ncccc23)cc1OC	-3.0	-0.1	-3.6	0.3	4.6	.	.
C[C@H]1CN([C@@H](C)CO)S(=O)(=O)c2ccc(C#CC3CC3)cc2O[C@H]1CN(C)CC1CCOCC1	.	0.0	.	.	.	.	.
CNC[C@@H]1Oc2ccc(N)cc2CC(=O)N(C)C[C@H]1C	.	0.3	.	.	.	.	.
O=C1C(=Cc2cccc(F)c2)Cc2ccccc21	3.3	0.0	3.8	-8.6	24.2*	27.7*	23.1*
O=C(C=C=Nc1ccccc1)C(=O)N=C=Cc1ccccc1	3.3	-0.2	0.5	-5.5	72.6*	96.2*	98.8*
O=C1C=CC(=O)N1Cc1ccccc1	3.9	0.0	-1.3	-0.6	31.6*	3.8	1.6
COc1ccc(C(C(=O)Nc2c(C)cccc2C)n2c(=O)c(-c3ccco3)nc3ccccc32)cc1 (stereo unspecified)	.	0.2	.	.	80.6*	98.1*	47.9*
Cc1ccc(C(=O)c2c(C)oc3c2C(=O)C(=O)c2ccccc2-3)cc1	1.8	.	-7.4	5.4	51.2*	83.9*	60.1*
SMILES	Rpn11 inh	XiGFP reactiv	Rin1-Abl PPI inh	NadD block	ABHD5 PLIN5 PPI	ABHD5-PLIN5 conf	HNF4 split-luc
N#Cc1ccc(-c2ccc(C3[C@H]4CNC[C@@H]3N4C(=O)NC3CCCCC3)cc2)cc1 (stereo partly specified)	.	0.0	.	.	.	.	.
C=CCOc1cccc(/C=C\c2nc(O)c([N+](=O)[O-])c(=O)[nH]2)c1	-4.1	0.0	3.4	0.4	46.0*	78.7*	69.0*
O=C(NCc1ccccc1)C(c1ccccc1F)n1c(=O)c(-c2ccco2)nc2ccccc21 (stereo unspecified)	.	0.0	.	.	66.8*	68.6*	31.6*
Cc1cccc(CS(=O)(=O)c2ncc(Cl)c(C(=O)NCc3ccccc3)n2)c1	-9.3	0.1	1.4	-0.7	34.2*	92.3*	105.7*
O=C(NCc1ccc(F)cc1)[C@@H]1[C@@H](CO)[C@@H]2Cn3c(cccc3=O)[C@@H]2N1CCC(F)(F)F	.	0.3	.	.	.	.	.
O=C(NCc1cccc2ccccc12)c1cccs1	-2.2	0.2	1.9	-6.5	5.5	.	.
COc1ccc(N=N/C(=C\O)C(=O)c2cccs2)cc1	11.6	0.0	-1.1	-0.2	8.9	.	.
CC(C)(C)OC(=O)NCCc1nnc(S(=O)(=O)Cc2ccc(Cl)cc2Cl)o1	-2.4	.	-2.8	1.5	25.7*	39.1*	73.6*
O=c1c2ccccc2nc2ccc(NCc3ccco3)nn12	-95.2	.	-6.7	1.7	31.4*	72.4*	79.9*
C#CC(=O)N(c1cc(OC)ccc1OC)C(C(=O)NC1CCCC1)c1cccs1 (stereo unspecified)	-1.7	.	-1.9	-2.6	32.5*	45.0*	44.7*
Cc1ccc(/C=C/C(=O)NC2CCCCCCC2)o1	-4.2	0.6	-0.6	6.3	50.2*	54.6*	70.8*
O=C(C[C@@H]1C[C@@H]2c3cc(NC(=O)Nc4ccccc4)ccc3O[C@@H]2[C@H](CO)O1)NCc1cccc(F)c1	.	0.0	.	.	.	.	.
CN(C)c1ccc(Cc2cc3c(O)ccc(O)c3cc(Cc3ccc(N(C)C)cc3)c2=O)cc1	-10.3	0.0	11.3	67.6*	87.3*	94.9*	47.2*
C[C@H](CO)N1C[C@H](C)[C@H](CN(C)C(=O)Nc2cc(F)ccc2F)Oc2cc(C#CC3CC3)ccc2S1(=O)=O	.	-0.9	.	.	.	.	.
COC(=O)COc1ccc(C2Nc3c(Cl)ccc(C(=O)O)c3C3C=CCC32)cc1 (stereo unspecified)	-2.3	0.0	-1.0	7.9	23.2*	15.3	28.1*
C[C@@H]1C(=O)N[C@@H](c2ccc3c(c2)OCO3)CC=CC[C@H](C)Oc2ccccc2C(=O)N1C (mixture of isomers)	.	0.1	.	.	.	.	.
COc1ccc2c3c([nH]c2c1)[C@@H](CO)N(C(=O)CN(C)C)CC31CCN(CC2CC2)CC1	.	0.2	.	.	.	.	.
